The structures appear in SMILES notation. The source made the active and inactive calls. No cut-off for these calls is given here.

This note sets out measurements from ChEMBL document CHEMBL4177742, “Synthesis and biological evaluation of 4β-(thiazol-2-yl)amino-4'-O-demethyl-4-deoxypodophyllotoxins as topoisomerase-II inhibitors” (Bioorg Med Chem Lett, 2018).

For assay [1], the system named is A549. Nature of the assay: Cytotoxicity against human A549 cells assessed as reduction in inhibition of cell growth incubated for 48 hrs by MTT assay. It counts as functional, cell-based. The settings on record: A549, 48 h.
A further assay has as its system HepG2. Nature of the assay: Cytotoxicity against human HepG2 cells assessed as reduction in inhibition of cell growth incubated for 48 hrs by MTT assay. Format: functional, cell-based. The following applies: HepG2, 48 h. For orientation: Tetrazolium dyes change colour on reduction, which living cells bring about.
The next assay relates to HeLa. The experiment in a line: Cytotoxicity against human HeLa cells assessed as reduction in inhibition of cell growth incubated for 48 hrs by MTT assay. It counts as functional, cell-based.
Another assay deals with LoVo. Nature of the assay: Cytotoxicity against human LoVo cells assessed as reduction in inhibition of cell growth incubated for 48 hrs by MTT assay. Format: functional, cell-based.
A further assay concerns WI-38. Nature of the assay: Cytotoxicity against human WI38 cells assessed as reduction in inhibition of cell growth incubated for 48 hrs by MTT assay. The following applies: WI-38, 48 h. Format: cell-based.
For assay [2], the system named is A549. Nature of the assay: Inhibition of topoisomerase 2alpha protein expression in human A549 cells at 1 to 10 uM incubated for 12 hrs by Western blotting. Format: functional, cell-based. In short, it runs like this: (§1)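 Topo-IIα and topo-IIβ expression was measured in A549 cells treated 12 h at 1, 5 and 10 μM, with etoposide (5 μM) as a reference treatment.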
(In general: A western blot detects proteins with antibodies after separation by electrophoresis.)

Assay [3] deals with A549. Nature of the assay: Inhibition of topoisomerase 2beta protein expression in human A549 cells at 1 to 10 uM incubated for 12 hrs by Western blotting. Format: functional, cell-based. In short, it runs like this: as §1
Assay [4] has as its target DNA topoisomerase 2-alpha (Homo sapiens) (UniProt P11388). Nature of the assay: Inhibition of topoisomerase 2alpha in human A549 cells assessed as reduction in enzyme-mediated super coliling activity by measuring induction of pBR322 DNA relaxation at 100 uM incubated for 12 hrs by ethidium bromide staining based agarose gel electrophoresis method. It counts as cell-based.

Assay [5] has as its system A549. Nature of the assay: Induction of DNA double stranded breaks in human A549 cells assessed as increase in gamma-H2Ax level at 1 to 10 uM incubated for 12 hrs by Western blotting. Format: functional, cell-based. In short, it runs like this: (§2)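 A549 cells exposed for 12 h to 1, 5 or 10 μM alongside vehicle and etoposide (5 μM) as a reference. Lysates were probed by western blotting for phospho-H2AX (Ser-139, γH2AX), p73 and phospho-ATM.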

Assay [6] deals with A549. Nature of the assay: Induction of DNA double stranded breaks in human A549 cells assessed as increase in gamma-H2Ax level at 1 to 5 uM incubated for 12 hrs by DAPI staining based immunofluorescence assay. Format: functional, cell-based. In short, it runs like this:
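A549 cells were treated 12 h with vehicle, 1 μM or 5 μM, then immunostained with anti-γH2AX antibody and counterstained with DAPI. Nuclear γH2AX foci were scored by immunofluorescence as a marker of DNA double-strand breaks.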

Assay [7] deals with A549. Nature of the assay: Induction of DNA double stranded breaks in human A549 cells assessed as increase in p73 protein levels at 1 to 10 uM incubated for 12 hrs by Western blotting. Format: functional, cell-based. The gist of the method:
as §2

Assay [8] has as its system A549. Nature of the assay: Induction of DNA double stranded breaks in human A549 cells assessed as increase in ATM phosphorylation levels at 1 to 10 uM incubated for 12 hrs by Western blotting. Format: functional, cell-based. The gist of the method: as §2
The subject of assay [9] is A549. Nature of the assay: Induction of cell cycle arrest in human A549 cells assessed as increase in cyclin B1 protein level at 1 to 10 uM incubated for 12 hrs by Western blotting. It counts as functional, cell-based. In short, it runs like this: (§3)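 For G2/M regulators, A549 cells were exposed 12 h to 1, 5 or 10 μM and analysed by western blotting for cyclin B1 and cdc2(p34).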

Assay [10] deals with A549. Nature of the assay: Induction of cell cycle arrest in human A549 cells assessed as increase in cdc2(p34) protein level at 1 to 10 uM incubated for 12 hrs by Western blotting. Format: functional, cell-based. In short, it runs like this: as §3
The subject of assay [11] is A549. Nature of the assay: Induction of cell cycle arrest in human A549 cells assessed as increase in accumulation at G2/M phase at 1 to 5 uM incubated for 12 hrs by propidium iodide staining based FACS analysis. (A flow cytometer gives signals particle by particle.)
The test system of assay [12] is A549. Nature of the assay: Induction of cell cycle arrest in human A549 cells assessed as reduction in accumulation at G1 phase at 1 to 5 uM incubated for 12 hrs by propidium iodide staining based FACS analysis.

Sequence of DNA topoisomerase 2-alpha (Homo sapiens) (P11388 whole entry): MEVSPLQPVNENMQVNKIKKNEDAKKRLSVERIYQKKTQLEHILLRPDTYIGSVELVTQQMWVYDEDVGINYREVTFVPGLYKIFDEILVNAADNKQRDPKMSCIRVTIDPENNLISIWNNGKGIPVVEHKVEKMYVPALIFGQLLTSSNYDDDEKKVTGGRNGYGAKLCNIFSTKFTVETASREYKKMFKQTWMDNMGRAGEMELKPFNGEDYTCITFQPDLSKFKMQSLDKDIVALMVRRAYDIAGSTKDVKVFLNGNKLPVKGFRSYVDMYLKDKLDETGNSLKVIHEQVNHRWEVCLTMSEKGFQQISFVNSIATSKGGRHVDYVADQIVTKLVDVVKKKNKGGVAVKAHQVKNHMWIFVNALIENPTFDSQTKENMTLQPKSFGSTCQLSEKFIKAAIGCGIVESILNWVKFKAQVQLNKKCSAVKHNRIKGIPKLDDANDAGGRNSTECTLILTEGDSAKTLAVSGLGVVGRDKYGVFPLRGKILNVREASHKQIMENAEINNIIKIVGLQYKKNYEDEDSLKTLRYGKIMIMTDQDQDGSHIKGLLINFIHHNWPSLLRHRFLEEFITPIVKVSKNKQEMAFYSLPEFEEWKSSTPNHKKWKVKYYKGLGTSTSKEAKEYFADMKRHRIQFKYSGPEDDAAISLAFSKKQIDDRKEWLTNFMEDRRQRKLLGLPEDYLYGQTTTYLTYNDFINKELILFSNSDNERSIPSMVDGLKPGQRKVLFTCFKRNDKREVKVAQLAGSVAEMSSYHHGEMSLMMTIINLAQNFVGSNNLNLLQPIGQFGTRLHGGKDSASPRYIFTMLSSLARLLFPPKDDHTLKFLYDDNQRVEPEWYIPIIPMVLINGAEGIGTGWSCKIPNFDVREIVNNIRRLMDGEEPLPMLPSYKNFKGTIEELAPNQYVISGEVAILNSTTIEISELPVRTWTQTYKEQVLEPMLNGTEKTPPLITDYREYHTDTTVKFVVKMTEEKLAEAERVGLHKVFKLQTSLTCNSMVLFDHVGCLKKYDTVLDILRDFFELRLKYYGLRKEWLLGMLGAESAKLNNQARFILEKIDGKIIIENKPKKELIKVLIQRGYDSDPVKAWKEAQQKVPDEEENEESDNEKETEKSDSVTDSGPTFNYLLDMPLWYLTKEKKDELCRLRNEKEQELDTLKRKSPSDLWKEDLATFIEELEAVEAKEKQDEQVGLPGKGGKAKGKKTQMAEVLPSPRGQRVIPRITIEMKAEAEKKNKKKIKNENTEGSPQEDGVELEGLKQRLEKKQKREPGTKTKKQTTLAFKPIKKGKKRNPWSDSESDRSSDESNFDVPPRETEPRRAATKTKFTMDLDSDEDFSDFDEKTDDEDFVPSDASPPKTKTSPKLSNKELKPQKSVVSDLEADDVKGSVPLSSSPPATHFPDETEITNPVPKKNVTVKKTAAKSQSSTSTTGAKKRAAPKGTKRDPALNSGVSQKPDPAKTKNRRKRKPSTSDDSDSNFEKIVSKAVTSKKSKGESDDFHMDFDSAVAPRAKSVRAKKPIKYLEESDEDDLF

Usually IC50 stands for the midpoint of a concentration-inhibition curve. In the case of `COc1cc([C@@H]2c3cc4c(cc3[C@@H](Nc3nc(CC(=O)NC5CCCC5)cs3)[C@H]3COC(=O)[C@H]23)OCO4)cc(OC)c1O`, the IC50 in the assay on A549 [1] came to 9.1 µM; in the assay on HepG2, 19.1 µM; in the assay on HeLa, 14.1 µM; in the assay with LoVo it was 21 µM; in the assay on WI-38 it was 29 µM.

On to `COc1cc([C@@H]2c3cc4c(cc3[C@@H](Nc3nc(CC(=O)NC5CC5)cs3)[C@H]3COC(=O)[C@H]23)OCO4)cc(OC)c1O`, for which the IC50 in the assay with A549 [1] stood at 11.1 µM; in the assay on HepG2, 10.2 µM; with HeLa, 17.2 µM; with LoVo, 19.1 µM; in the assay with WI-38, 56 µM.

Regarding `CCOC(=O)c1csc(N[C@@H]2c3cc4c(cc3[C@@H](c3cc(OC)c(O)c(OC)c3)[C@H]3C(=O)OC[C@@H]32)OCO4)n1`, the IC50 in the assay with A549 [1] was 0.16 µM; in the assay on HepG2 it was 0.13 µM; with HeLa, 5.6 µM; with LoVo, 5 µM; in the assay on WI-38, 55.3 µM. The inhibition result with A549 [2] and in the assay with A549 [3] was “Dose-dependent effect” each time. Also, the inhibition entry in [4] was “Active”. For the same molecule, the Activity entry with A549 [5], in the assay on A549 [7], with A549 [8], in the assay on A549 [9], with A549 [10] and in the assay on A549 [11] was “Dose-dependent effect” in each case. For the same molecule, the Activity result with A549 [12] was “Dose-dependent effect”. Moreover, the outcome in the assay on A549 [6] was Active.

In the case of `COc1cc([C@@H]2c3cc4c(cc3[C@@H](Nc3nc(CC(=O)N5CCN(C)CC5)cs3)[C@H]3COC(=O)[C@H]23)OCO4)cc(OC)c1O`, the IC50 was 22.3 µM with A549 [1]; 18.7 µM with HepG2; 16.5 µM with HeLa; 27.4 µM with LoVo; 28.1 µM with WI-38.

In the case of `COc1cc([C@@H]2c3cc4c(cc3[C@@H](Nc3nc(CC(=O)NC5CCCCC5)cs3)[C@H]3COC(=O)[C@H]23)OCO4)cc(OC)c1O`, the IC50 with A549 [1] is 9.4 µM; in the assay with HepG2, 16.3 µM; in the assay on HeLa it was 10.7 µM; in the assay on LoVo it was 19.1 µM; in the assay with WI-38 it was 77.8 µM.

On to `COc1cc([C@@H]2c3cc4c(cc3[C@@H](Nc3nc(CC(=O)N5CCOCC5)cs3)[C@H]3COC(=O)[C@H]23)OCO4)cc(OC)c1O`, for which the IC50 is 18.7 µM in the assay on A549 [1]; 15.1 µM in the assay with HepG2; 14.8 µM in the assay with HeLa; 37.2 µM in the assay on LoVo; 33.5 µM in the assay on WI-38.

As to `COc1cc([C@@H]2c3cc4c(cc3[C@@H](Nc3nc(CC(=O)N5CCN(C6CCCC6)CC5)cs3)[C@H]3COC(=O)[C@H]23)OCO4)cc(OC)c1O`, the IC50 was determined as 1.3 µM in the assay on A549 [1]; 8.5 µM in the assay with HepG2; 4.4 µM with HeLa; 9.2 µM with LoVo; 66.7 µM in the assay on WI-38. Further, the inhibition entry in the assay with A549 [2] and with A549 [3] was “Dose-dependent effect” each time. In addition, the inhibition result in assay [4] was “Active”. The Activity result in the assay on A549 [5], in the assay on A549 [7], in the assay with A549 [8], in the assay on A549 [9], in the assay with A549 [10] and in the assay with A549 [11] was “Dose-dependent effect” in each case. Also, in the assay with A549 [12], the Activity result is “Dose-dependent effect”. Also, in the assay with A549 [6], the result was Active.

As to `COc1cc([C@@H]2c3cc4c(cc3[C@@H](Nc3nc(CC(=O)O)cs3)[C@H]3COC(=O)[C@H]23)OCO4)cc(OC)c1O`, the IC50 in the assay on A549 [1] was 8.3 µM; in the assay with HepG2, 9.3 µM; in the assay on HeLa, 8.7 µM; with LoVo, 10.3 µM; in the assay on WI-38, 42.5 µM.

Consider `CCOC(=O)Cc1csc(N[C@@H]2c3cc4c(cc3[C@@H](c3cc(OC)c(O)c(OC)c3)[C@H]3C(=O)OC[C@@H]32)OCO4)n1`, for which the IC50 in the assay with A549 [1] was 9.3 µM; with HepG2, 0.12 µM; with HeLa it was 12.5 µM; in the assay on LoVo it was 7 µM; with WI-38, 44.4 µM.

`COc1cc([C@@H]2c3cc4c(cc3[C@@H](O[C@@H]3O[C@@H]5CO[C@@H](C)O[C@H]5[C@H](O)[C@H]3O)[C@H]3COC(=O)[C@H]23)OCO4)cc(OC)c1O` [ETOPOSIDE]: the IC50 in the assay with A549 [1] was 9.1 µM; with HepG2, 9.2 µM; in the assay on HeLa it was 11.2 µM; in the assay with LoVo it was 18.7 µM; in the assay on WI-38, 25.7 µM.
